Data as given in ChEMBL document CHEMBL1142148, “Antibiotic susceptibility profile of bifidobacteria as affected by oxgall, acid, and hydrogen peroxide stress” (2007).
Values after ≈ are worked out from the molar mass of the structure shown.

Legend:
[1] = tested on: Bifidobacterium animalis; assay: Antimicrobial activity against Bifidobacterium animalis ATCC 27536; assay type: functional
In short: (§1)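 Broth microdilution in MRS plus 0.05% L-cysteine-HCl. Mid-log culture adjusted to OD650 0.1, giving about 2.5 × 10^4 to 5.0 × 10^4 CFU/well, then added to twofold serial dilutions of agent. Plates incubated anaerobically at 37°C for 18 h and read at OD650. MIC is the lowest concentration matching the uninoculated blank OD, taken as the median of four repeats.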

[2] = tested on: Bifidobacterium bifidum; assay: Antimicrobial activity against Bifidobacterium bifidum R0071; assay type: functional; in short: as §1
[3] = tested on: Bifidobacterium bifidum; assay: Antimicrobial activity against Bifidobacterium bifidum ATCC 15696; assay type: functional; in short: as §1
[4] = tested on: Bifidobacterium bifidum; assay: Antimicrobial activity against Bifidobacterium bifidum BB12; assay type: functional; in short: as §1
[5] = tested on: Bifidobacterium breve; assay: Antimicrobial activity against Bifidobacterium breve ATCC 15700; assay type: functional; in short: as §1
[6] = Antimicrobial activity against Bifidobacterium infantis ATCC 15697; assay type: functional, Bifidobacterium longum subsp. infantis; details: Bifidobacterium longum; in short: as §1
[7] = tested on: Bifidobacterium longum; assay: Antimicrobial activity against Bifidobacterium longum ATCC 15708; assay type: functional; in short: as §1
[8] = tested on: Bifidobacterium longum; assay: Antimicrobial activity against Bifidobacterium longum R0175; assay type: functional; in short: as §1
[9] = tested on: Bifidobacterium longum; assay: Antimicrobial activity against Bifidobacterium longum P/N 601377; assay type: functional; in short: as §1
[10] = tested on: Bifidobacterium pseudolongum; assay: Antimicrobial activity against Bifidobacterium pseudolongum ATCC 25562; assay type: functional; in short: as §1
[11] = tested on: Bifidobacterium thermophilum; assay: Antimicrobial activity against Bifidobacterium thermophilum ATCC 25866; assay type: functional; in short: as §1
[12] = tested on: Bifidobacterium breve; assay: Antimicrobial activity against Bifidobacterium breve R0070; assay type: functional; in short: as §1
[13] = tested on: Bifidobacterium animalis; assay: Antimicrobial activity against 60 min 1 M HCl-stressed Bifidobacterium animalis ATCC 27536 after 18 hrs; assay type: functional
In short: (§2)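 Mid-log MRS culture pelleted and resuspended in MRS broth brought to pH 2.0 with 1 M HCl, held anaerobically at 37°C for 60 min, then subcultured in MRS (pH 6.5) for 24 h anaerobically before MIC testing by broth microdilution (as for unstressed cells). Table footnote gives 18 h anaerobic regrowth after the stress. MIC is the median of four repetitions.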

[14] = tested on: Bifidobacterium bifidum; assay: Antimicrobial activity against 60 min 1 M HCl-stressed Bifidobacterium bifidum R0071 after 18 hrs; assay type: functional; in short: as §2
[15] = tested on: Bifidobacterium bifidum; assay: Antimicrobial activity against 60 min 1 M HCl-stressed Bifidobacterium bifidum BB12 after 18 hrs; assay type: functional; in short: as §2
[16] = tested on: Bifidobacterium breve; assay: Antimicrobial activity against 60 min 1 M HCl-stressed Bifidobacterium breve ATCC 15700 after 18 hrs; assay type: functional; in short: as §2
[17] = tested on: Bifidobacterium breve; assay: Antimicrobial activity against 60 min 1 M HCl-stressed Bifidobacterium breve R0070 after 18 hrs; assay type: functional; in short: as §2
[18] = Antimicrobial activity against 60 min 1 M HCl-stressed Bifidobacterium infantis ATCC 15697 after 18 hrs; assay type: functional, Bifidobacterium longum subsp. infantis; details: Bifidobacterium longum; in short: as §2
[19] = tested on: Bifidobacterium longum; assay: Antimicrobial activity against 60 min 1 M HCl-stressed Bifidobacterium longum ATCC 15707 after 18 hrs; assay type: functional; in short: as §2
[20] = tested on: Bifidobacterium longum; assay: Antimicrobial activity against 60 min 1 M HCl-stressed Bifidobacterium longum R0175 after 18 hrs; assay type: functional; in short: as §2
[21] = tested on: Bifidobacterium longum; assay: Antimicrobial activity against 60 min 1 M HCl-stressed Bifidobacterium longum P/N 601377 after 18 hrs; assay type: functional; in short: as §2
[22] = tested on: Bifidobacterium pseudolongum; assay: Antimicrobial activity against 60 min 1 M HCl-stressed Bifidobacterium pseudolongum ATCC 25562 after 18 hrs; assay type: functional; in short: as §2
[23] = tested on: Bifidobacterium thermophilum; assay: Antimicrobial activity against 60 min 1 M HCl-stressed Bifidobacterium thermophilum ATCC 25866 after 18 hrs; assay type: functional; in short: as §2
[24] = tested on: Bifidobacterium animalis; assay: Antimicrobial activity against 90 mins oxgall-stressed Bifidobacterium animalis ATCC 27536 after 18 hrs; assay type: functional
In short: (§3)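 Cells pelleted from mid-log MRS culture and resuspended in MRS (initial pH 6.5) with 0.3% (wt/vol) oxgall for 90 min anaerobically at 37°C. They were then regrown in MRS pH 6.5 for 24 h (footnote: 18 h) anaerobically and tested for MIC by the same broth microdilution assay. Median of four repetitions.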

[25] = tested on: Bifidobacterium bifidum; assay: Antimicrobial activity against 90 mins oxgall-stressed Bifidobacterium bifidum R0071 after 18 hrs; assay type: functional; in short: as §3
[26] = tested on: Bifidobacterium bifidum; assay: Antimicrobial activity against 90 mins oxgall-stressed Bifidobacterium bifidum ATCC 15696 after 18 hrs; assay type: functional; in short: as §3
[27] = tested on: Bifidobacterium bifidum; assay: Antimicrobial activity against 90 mins oxgall-stressed Bifidobacterium bifidum BB12 after 18 hrs; assay type: functional; in short: as §3
[28] = tested on: Bifidobacterium breve; assay: Antimicrobial activity against 90 mins oxgall-stressed Bifidobacterium breve ATCC 15700 after 18 hrs; assay type: functional; in short: as §3
[29] = tested on: Bifidobacterium breve; assay: Antimicrobial activity against 90 mins oxgall-stressed Bifidobacterium breve R0070 after 18 hrs; assay type: functional; in short: as §3
[30] = Antimicrobial activity against 90 mins oxgall-stressed Bifidobacterium infantis ATCC 15697 after 18 hrs; assay type: functional, Bifidobacterium longum subsp. infantis; details: Bifidobacterium longum; in short: as §3
[31] = tested on: Bifidobacterium longum; assay: Antimicrobial activity against 90 mins oxgall-stressed Bifidobacterium longum ATCC 15707 after 18 hrs; assay type: functional; in short: as §3
[32] = tested on: Bifidobacterium longum; assay: Antimicrobial activity against 90 mins oxgall-stressed Bifidobacterium longum ATCC 15708 after 18 hrs; assay type: functional; in short: as §3
[33] = tested on: Bifidobacterium longum; assay: Antimicrobial activity against Bifidobacterium longum ATCC 15707; assay type: functional; in short: as §1
[34] = tested on: Bifidobacterium longum; assay: Antimicrobial activity against 90 mins oxgall-stressed Bifidobacterium longum R0175 after 18 hrs; assay type: functional; in short: as §3
[35] = tested on: Bifidobacterium longum; assay: Antimicrobial activity against 90 mins oxgall-stressed Bifidobacterium longum P/N 601377 after 18 hrs; assay type: functional; in short: as §3
[36] = tested on: Bifidobacterium pseudolongum; assay: Antimicrobial activity against 90 mins oxgall-stressed Bifidobacterium pseudolongum ATCC 25562 after 18 hrs; assay type: functional; in short: as §3
[37] = tested on: Bifidobacterium thermophilum; assay: Antimicrobial activity against 90 mins oxgall-stressed Bifidobacterium thermophilum ATCC 25866 after 18 hrs; assay type: functional; in short: as §3
[38] = tested on: Bifidobacterium animalis; assay: Antimicrobial activity against 90 mins hydrogen peroxide-stressed Bifidobacterium animalis ATCC 27536 after 18 hrs; assay type: functional
In short: (§4)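 Stress applied for 90 min at 37°C under anaerobic conditions, using MRS (initial pH 6.5) containing H2O2 at each strain's own inhibitory concentration. The H2O2 level was set beforehand by microplate tolerance testing. Challenged cells were regrown in MRS for 24 h (footnote: 18 h) before MIC testing by broth microdilution. Median of four repetitions.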

[39] = tested on: Bifidobacterium bifidum; assay: Antimicrobial activity against 90 mins hydrogen peroxide-stressed Bifidobacterium bifidum R0071 after 18 hrs; assay type: functional; in short: as §4
[40] = tested on: Bifidobacterium bifidum; assay: Antimicrobial activity against 90 mins hydrogen peroxide-stressed Bifidobacterium bifidum BB12 after 18 hrs; assay type: functional; in short: as §4
[41] = tested on: Bifidobacterium breve; assay: Antimicrobial activity against 90 mins hydrogen peroxide-stressed Bifidobacterium breve ATCC 15700 after 18 hrs; assay type: functional; in short: as §4
[42] = tested on: Bifidobacterium breve; assay: Antimicrobial activity against 90 mins hydrogen peroxide-stressed Bifidobacterium breve R0070 after 18 hrs; assay type: functional; in short: as §4
[43] = tested on: Bifidobacterium longum; assay: Antimicrobial activity against 90 mins hydrogen peroxide-stressed Bifidobacterium longum ATCC 15707 after 18 hrs; assay type: functional; in short: as §4
[44] = tested on: Bifidobacterium longum; assay: Antimicrobial activity against 90 mins hydrogen peroxide-stressed Bifidobacterium longum ATCC 15708 after 18 hrs; assay type: functional; in short: as §4
[45] = tested on: Bifidobacterium longum; assay: Antimicrobial activity against 90 mins hydrogen peroxide-stressed Bifidobacterium longum R0175 after 18 hrs; assay type: functional; in short: as §4
[46] = tested on: Bifidobacterium longum; assay: Antimicrobial activity against 90 mins hydrogen peroxide-stressed Bifidobacterium longum P/N 601377 after 18 hrs; assay type: functional; in short: as §4
[47] = tested on: Bifidobacterium thermophilum; assay: Antimicrobial activity against 90 mins hydrogen peroxide-stressed Bifidobacterium thermophilum ATCC 25866 after 18 hrs; assay type: functional; in short: as §4

CC1(C)S[C@@H]2[C@H](NC(=O)[C@H](N)c3ccccc3)C(=O)N2[C@H]1C(=O)O [AMPICILLIN]
MIC [1]: 15.6 µg/mL (≈ 44.6 µM)
MIC [2]: 1.9 µg/mL (≈ 5.44 µM)
MIC [3]: 0.98 µg/mL (≈ 2.8 µM)
MIC [4]: 31.2 µg/mL (≈ 89.3 µM)
MIC [5]: 3.9 µg/mL (≈ 11.2 µM)
MIC [6]: 7.8 µg/mL (≈ 22.3 µM)
MIC [7]: 7.8 µg/mL (≈ 22.3 µM)
MIC [8]: 7.8 µg/mL (≈ 22.3 µM)
MIC [9]: 0.98 µg/mL (≈ 2.8 µM)
MIC [10]: 3.9 µg/mL (≈ 11.2 µM)
MIC [11]: 0.98 µg/mL (≈ 2.8 µM)
MIC [12]: 15.6 µg/mL (≈ 44.6 µM)
MIC [13]: 0.98 µg/mL (≈ 2.8 µM)
MIC [14]: 0.98 µg/mL (≈ 2.8 µM)
MIC [15]: 0.98 µg/mL (≈ 2.8 µM)
MIC [16]: 0.98 µg/mL (≈ 2.8 µM)
MIC [17]: 3.9 µg/mL (≈ 11.2 µM)
MIC [18]: 0.98 µg/mL (≈ 2.8 µM)
MIC [19]: 3.9 µg/mL (≈ 11.2 µM)
MIC [20]: 0.98 µg/mL (≈ 2.8 µM)
MIC [21]: 0.98 µg/mL (≈ 2.8 µM)
MIC [22]: 0.98 µg/mL (≈ 2.8 µM)
MIC [23]: 3.9 µg/mL (≈ 11.2 µM)
MIC [24]: 0.98 µg/mL (≈ 2.8 µM)
MIC [25]: 0.98 µg/mL (≈ 2.8 µM)
MIC [26]: 0.98 µg/mL (≈ 2.8 µM)
MIC [27]: 0.98 µg/mL (≈ 2.8 µM)
MIC [28]: 3.9 µg/mL (≈ 11.2 µM)
MIC [29]: 0.98 µg/mL (≈ 2.8 µM)
MIC [30]: 0.98 µg/mL (≈ 2.8 µM)
MIC [31]: 0.98 µg/mL (≈ 2.8 µM)
MIC [32]: 0.98 µg/mL (≈ 2.8 µM)
MIC [33]: 15.6 µg/mL (≈ 44.6 µM)
MIC [34]: 0.98 µg/mL (≈ 2.8 µM)
MIC [35]: 0.98 µg/mL (≈ 2.8 µM)
MIC [36]: 0.98 µg/mL (≈ 2.8 µM)
MIC [37]: 1.9 µg/mL (≈ 5.44 µM)
MIC [38]: 3.9 µg/mL (≈ 11.2 µM)
MIC [39]: 0.98 µg/mL (≈ 2.8 µM)
MIC [40]: 0.98 µg/mL (≈ 2.8 µM)
MIC [41]: 3.9 µg/mL (≈ 11.2 µM)
MIC [42]: 0.98 µg/mL (≈ 2.8 µM)
MIC [43]: 0.98 µg/mL (≈ 2.8 µM)
MIC [44]: 3.9 µg/mL (≈ 11.2 µM)
MIC [45]: 1.9 µg/mL (≈ 5.44 µM)
MIC [46]: 0.98 µg/mL (≈ 2.8 µM)
MIC [47]: 3.9 µg/mL (≈ 11.2 µM)
